This is an account of results in ChEMBL document CHEMBL1125736, “N-[(omega-amino-1-hydroxyalkyl)phenyl]methanesulfonamide derivatives with class III antiarrhythmic activity” (1991).

Format in all cases: functional
The species named for assay [1] is Oryctolagus cuniculus. The experiment in a line: Tested for effective refractory period measured at a pacing rate of 1 Hz in vitro with rabbit heart tissue preparations. The method, boiled down:
(§1)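 Isolated rabbit heart tissues, all from one heart, each its own baseline; 2 h equilibration, perfusate changed every 15 min, basal stimulation 2 Hz between measurements. Exposed to 10^-7, 10^-6 and 10^-5 M drug, 15 min each; values reported at 10^-5 M as percent change from baseline. Drug solutions prepared daily in glass-distilled water. Force and rate recorded on polygraph.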

The species entered for assay [2] is Oryctolagus cuniculus. The experiment in a line: Tested for effective refractory period measured at a pacing rate of 3 Hz in vitro with rabbit heart tissue preparations. Details: unit: %. The method, boiled down: as §1
Assay [3] is filed under the species Oryctolagus cuniculus. The experiment in a line: Tested for conduction time measured at a pacing rate of 3 Hz in vitro with rabbit heart tissue preparations. The method, boiled down: as §1
For assay [4], the species on record is Oryctolagus cuniculus. The experiment in a line: Tested for force of contraction measured in mg at a pacing rate of 2 Hz in vitro with rabbit heart tissue preparations. The method, boiled down:
as §1

For assay [5], the species on record is Oryctolagus cuniculus. Briefly: Tested for conduction time measured at a pacing rate of 1 Hz in vitro with rabbit heart tissue preparations. The gist of the method: as §1
For assay [6], the species on record is Oryctolagus cuniculus. Briefly: Tested for rate automaticity measured in beats per minute from unpaced right atria of rabbit heart. The gist of the method: as §1

Molecules are shown by their SMILES.

As for `CCCCCCCCCCN(CC)CCCC(O)c1ccc(NS(C)(=O)=O)cc1` (stereo not drawn), the ERP1 in the assay listed under Oryctolagus cuniculus [1] is listed as 11.8. Besides, the ERP3 in the assay filed under Oryctolagus cuniculus [2] came out at 16.1. For the same compound, the CT3 in the assay listed under Oryctolagus cuniculus [3] was found to be 74.3. In the assay listed under Oryctolagus cuniculus [4], this compound yielded an FOC of -23.1. This compound yielded a CT1 in the assay listed under Oryctolagus cuniculus [5] of 63.2. The Rate in the assay filed under Oryctolagus cuniculus [6] is -11.

Compound `CCCCCCCN(CC)CCCCc1ccc(NS(C)(=O)=O)cc1` yielded an ERP1 in the assay filed under Oryctolagus cuniculus [1] of 28.3. Moreover, the ERP3 in the assay filed under Oryctolagus cuniculus [2] is listed as 19.2. In the assay listed under Oryctolagus cuniculus [3], this compound came in with a CT3 of 140. This compound returned an FOC in the assay filed under Oryctolagus cuniculus [4] of -24.2. Also, the CT1 in the assay listed under Oryctolagus cuniculus [5] came out at 67.2. The Rate in the assay listed under Oryctolagus cuniculus [6] is reported as -27.

Take `CCCCCCCN(CC)CCCC(=O)c1ccc(NS(C)(=O)=O)cc1`: the ERP1 in the assay filed under Oryctolagus cuniculus [1] is recorded as 6.6. In addition, the ERP3 in the assay filed under Oryctolagus cuniculus [2] was determined as 9.4. This compound also had a CT3 in the assay listed under Oryctolagus cuniculus [3] of 0.6. In the assay listed under Oryctolagus cuniculus [4], this compound came in with an FOC of -6.7. In addition, the CT1 in the assay filed under Oryctolagus cuniculus [5] is -2.7. Moreover, the Rate in the assay listed under Oryctolagus cuniculus [6] is -21.

`CCCCCCC[N+](CC)(CC)CCCCc1ccc(Cl)cc1.O=P([O-])(O)O` [CLOFILIUM PHOSPHATE] had an ERP1 in the assay filed under Oryctolagus cuniculus [1] of 3. Besides, in the assay filed under Oryctolagus cuniculus [2], the ERP3 is 3.4. In the assay listed under Oryctolagus cuniculus [3], the CT3 is given as -1.4. In addition, the FOC in the assay filed under Oryctolagus cuniculus [4] was -10. The CT1 in the assay filed under Oryctolagus cuniculus [5] was found to be 0. In addition, in the assay listed under Oryctolagus cuniculus [6], the Rate is given as -22.

`CCCCCN(CC)CCCC(O)c1ccc(NS(C)(=O)=O)cc1` (stereo not drawn) returned an ERP1 in the assay listed under Oryctolagus cuniculus [1] of 20.8. The ERP3 in the assay listed under Oryctolagus cuniculus [2] amounted to 11.6. This compound came in with a CT3 in the assay filed under Oryctolagus cuniculus [3] of 11.9. Besides, the FOC in the assay filed under Oryctolagus cuniculus [4] turned out to be 17.1. Besides, the CT1 in the assay listed under Oryctolagus cuniculus [5] was 8.6. The compound also returned a Rate in the assay listed under Oryctolagus cuniculus [6] of -20.

In the assay filed under Oryctolagus cuniculus [1], `CCCCCCCCN(CC)CCCC(O)c1ccc(NS(C)(=O)=O)cc1` (stereo not drawn) came in with an ERP1 of 5.3. The ERP3 in the assay listed under Oryctolagus cuniculus [2] was determined as 4.3. In addition, the CT3 in the assay filed under Oryctolagus cuniculus [3] was found to be 29.8. Besides, in the assay listed under Oryctolagus cuniculus [4], the FOC came to 0.7. In the assay filed under Oryctolagus cuniculus [5], this compound came in with a CT1 of 17.3. This compound came in with a Rate in the assay listed under Oryctolagus cuniculus [6] of -28.

In the assay listed under Oryctolagus cuniculus [1], `CCCCCCCN(CC)CCCC(O)c1ccc(Cl)cc1.Cl` (stereo not drawn) gave an ERP1 of 10.5. The ERP3 in the assay filed under Oryctolagus cuniculus [2] is 14. This compound returned an FOC in the assay filed under Oryctolagus cuniculus [4] of -21. Further, the CT1 in the assay listed under Oryctolagus cuniculus [5] is given as 4. For the same compound, the Rate in the assay filed under Oryctolagus cuniculus [6] was -12.

Compound `CCCCCCCN(C)CCCC(O)c1ccc(NS(C)(=O)=O)cc1` (stereo not drawn) showed an ERP1 in the assay listed under Oryctolagus cuniculus [1] of 16.5. This compound also came in with an ERP3 in the assay listed under Oryctolagus cuniculus [2] of 17.2. Also, the CT3 in the assay listed under Oryctolagus cuniculus [3] came out at 70. The compound further came in with an FOC in the assay filed under Oryctolagus cuniculus [4] of 8.5. In the assay listed under Oryctolagus cuniculus [5], the CT1 is reported as 13. Further, in the assay listed under Oryctolagus cuniculus [6], the Rate is listed as -34.

In the assay listed under Oryctolagus cuniculus [1], `CCCCCCCN(CC)CCC(O)c1ccc(NS(C)(=O)=O)cc1` (stereo not drawn) registered an ERP1 of 37.5. This compound also displayed an ERP3 in the assay filed under Oryctolagus cuniculus [2] of 39.3. In the assay filed under Oryctolagus cuniculus [3], this compound displayed a CT3 of 40.3. In addition, the FOC in the assay listed under Oryctolagus cuniculus [4] is on record as -23. In addition, the CT1 in the assay listed under Oryctolagus cuniculus [5] is 15.7. For the same compound, the Rate in the assay listed under Oryctolagus cuniculus [6] is -35.

Take `CCCCCCCN(CC)CC(O)c1ccc(NS(C)(=O)=O)cc1` (stereo not drawn): in the assay filed under Oryctolagus cuniculus [1], the ERP1 stood at 22.9. This compound also showed an ERP3 in the assay filed under Oryctolagus cuniculus [2] of 26.2. Further, the FOC in the assay listed under Oryctolagus cuniculus [4] is -7. In the assay listed under Oryctolagus cuniculus [5], this compound had a CT1 of 10.2. The same compound had a Rate in the assay listed under Oryctolagus cuniculus [6] of -38.

In turn, `CCCCCCN(CC)CCCC(O)c1ccc(NS(C)(=O)=O)cc1` (stereo not drawn) came in with an ERP1 in the assay listed under Oryctolagus cuniculus [1] of 12.1. The same compound yielded an ERP3 in the assay listed under Oryctolagus cuniculus [2] of 7.8. In the assay listed under Oryctolagus cuniculus [3], this compound yielded a CT3 of 0. In the assay filed under Oryctolagus cuniculus [4], this compound came in with an FOC of -10.9. The same compound had a CT1 in the assay listed under Oryctolagus cuniculus [5] of -6.5. This compound also displayed a Rate in the assay filed under Oryctolagus cuniculus [6] of -16.

`CS(=O)(=O)Nc1ccc(C(O)CCCN2CCCCCCC2)cc1` (stereo not drawn) came in with an ERP1 in the assay listed under Oryctolagus cuniculus [1] of 21.4. In the assay listed under Oryctolagus cuniculus [2], this compound had an ERP3 of 23.5. The CT3 in the assay listed under Oryctolagus cuniculus [3] is recorded as -4.7. The FOC in the assay filed under Oryctolagus cuniculus [4] is recorded as -5.6. In addition, the CT1 in the assay filed under Oryctolagus cuniculus [5] is reported as -4.5. For the same compound, in the assay filed under Oryctolagus cuniculus [6], the Rate is -10.

Consider `CCCCCCCNCCCC(O)c1ccc(NS(C)(=O)=O)cc1` (stereo not drawn), for which the ERP1 in the assay listed under Oryctolagus cuniculus [1] stood at 0.4. Also, the ERP3 in the assay listed under Oryctolagus cuniculus [2] came out at 6.8. In the assay listed under Oryctolagus cuniculus [3], this compound yielded a CT3 of 8.3. The same compound displayed an FOC in the assay filed under Oryctolagus cuniculus [4] of -12.1. The compound further displayed a CT1 in the assay filed under Oryctolagus cuniculus [5] of -7.4. This compound also came in with a Rate in the assay listed under Oryctolagus cuniculus [6] of -25.

In the assay filed under Oryctolagus cuniculus [1], `CCCCCCCN(CC)CCCC(O)c1cccc(NS(C)(=O)=O)c1` (stereo not drawn) came in with an ERP1 of 25.2. For the same compound, the ERP3 in the assay filed under Oryctolagus cuniculus [2] is recorded as 19. Further, the CT3 in the assay listed under Oryctolagus cuniculus [3] came out at 54. The FOC in the assay listed under Oryctolagus cuniculus [4] is on record as -15. This compound gave a CT1 in the assay listed under Oryctolagus cuniculus [5] of 21.3. Also, the Rate in the assay filed under Oryctolagus cuniculus [6] is listed as -16.

Compound `CC1CCN(CCCC(O)c2ccc(NS(C)(=O)=O)cc2)CC1` (stereo not drawn) gave an ERP1 in the assay filed under Oryctolagus cuniculus [1] of 4.5. In the assay listed under Oryctolagus cuniculus [2], the ERP3 was found to be 10.5. The compound also came in with a CT3 in the assay listed under Oryctolagus cuniculus [3] of -6.5. For the same compound, in the assay listed under Oryctolagus cuniculus [4], the FOC is -1. For the same compound, the CT1 in the assay listed under Oryctolagus cuniculus [5] is on record as -2.

For the compound `CS(=O)(=O)Nc1ccc(C(O)CCCN2CCCCCC2)cc1` (stereo not drawn), in the assay filed under Oryctolagus cuniculus [1], the ERP1 was determined as 17.1. The ERP3 in the assay listed under Oryctolagus cuniculus [2] was 18.3. The same compound registered a CT3 in the assay listed under Oryctolagus cuniculus [3] of 0.2. The same compound had an FOC in the assay filed under Oryctolagus cuniculus [4] of 3.4. The compound further showed a CT1 in the assay filed under Oryctolagus cuniculus [5] of 1. The compound further registered a Rate in the assay filed under Oryctolagus cuniculus [6] of -11.
